Results reported in ChEMBL document CHEMBL4513216, “Probing the Open Global Health Chemical Diversity Library for Multistage-Active Starting Points for Next-Generation Antimalarials” (ACS Infect Dis, 2020).

Assay: Toxicity liver stage against HepG2, at 10uM
Format: cell-based
Set-up: test concentration 10 uM, cell line HepG2-A16-CD81EGFP
Settings: human, HepG2-A16-CD81EGFP cells; read-out: INHIBITION
Procedure, shortened: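 Uninfected HepG2-A16-CD81EGFP cells, 3 × 10^3 per well, 1536-well, plated on prespotted compound at 10 μM final, parasite-free screening media added to match infected plates; puromycin 10 μM positive, DMSO 0.5% negative; run in parallel with 48 h PbLuc assay at 37 °C, 5% CO2; viability by CellTiter-Glo luminescence, normalized to controls.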

SMILES | cytotoxicity at 10 µM
CCN1CCN(CCNC(=O)c2sc(C(C)C)nc2C)CC1 | 6.23%
Cc1nc(C)n(CC2CCCCN2Cc2cn3ccccc3n2)n1 (configuration not stated) | -4.47%
COCC1c2c(cnn2C)CCN1Cc1ccsc1 (configuration not stated) | -13.3%
CCS(=O)(=O)c1ncc(CN(C)Cc2ccccn2)n1CCOC | -13.3%
CNC(=O)Cc1ccc(NC(=O)NC(C)C(C)C)cc1 (configuration not stated) | -4.69%
COCCn1ccc2c(NC(=O)C(C)C)cccc21 | 1.01%
CNc1ncc(CN(C)c2ncnc3onc(C)c23)cn1 | -16.8%
Cc1cnn(CC2CN(Cc3csc(C4CCCC4)n3)CCO2)c1 (configuration not stated) | -5.47%
O=c1[nH]c(COc2cccc(F)c2)nc2c1CCNC2 | 10.1%
CN1CCOC[C@H]1c1nc(-c2cccnc2)c[nH]1 | -0.405%
CN(C)S(=O)(=O)N1CCCC1C(=O)N1CCSCC1 (configuration not stated) | 6.67%
CC(C)Oc1nnc(SCC(=O)NCC(=O)N2CCCC2)s1 | 1.38%
CCCc1nc(C)c(C(=O)NC2CCN(c3ncccn3)CC2)s1 | 16.7%
CCn1ccnc1CN1CCN(CC(=O)NC(C)(C#N)C2CC2)CC1 (configuration not stated) | -8.24%
Cc1ccccc1C(NC(=O)Cn1cc(C2CC2)nn1)C1CC1 (configuration not stated) | -1.03%
O=C(COc1ccccc1)N1CCC[C@]2(C[C@@H](OCC3CC3)CO2)C1 | -1.69%
Cc1ccc(CN2CC[C@H]3CO[C@H](CN(C)C)[C@H]3C2)o1 | -114%
CCCC(NC(=O)c1cc(C)ccc1C)c1nnn[nH]1 (configuration not stated) | -9.11%
CCN1CCN(C(C)CNC(=O)Nc2nnc(C(C)C)s2)CC1 (configuration not stated) | 1.06%
Cc1noc(C)c1CC(=O)N1CCCC(n2ccnc2C)C1 (configuration not stated) | -4.49%
CN1CCN(CC(=O)NCc2ccco2)Cc2ccccc21 | -3.81%

SMILES | cytotoxicity at 10 µM
COCc1nc(NC(C)Cc2cc(C)n[nH]2)c2cnn(C)c2n1 (configuration not stated) | -10%
OC1(Cn2ccc3ncccc32)CCN(Cc2cccnc2)CC1 | 5.72%
Cc1nc2c(N3CCN(CCO)CC3)nc(N)nc2n1C | -10.8%
COCCOC1CCN(C(C(=O)O)c2c(Cl)cccc2OC)CC1 (configuration not stated) | 6.15%
CCN1Cc2ccccc2N(C(=O)C2CCC2)CCC1=O | -3.53%
COCC(=O)NC(c1ccc(Cl)cc1)c1noc(C)n1 (configuration not stated) | 6.66%
COc1cccc(CC(C)NC(=O)NCCc2cccnc2)c1 (configuration not stated) | -11%
CC(C)C(C(=O)N1CCN(Cc2ccncc2)CC1)n1cncn1 (configuration not stated) | -13%
O=C(NCC(O)c1cccc(F)c1)C1CCN(C2CCCCC2)CC1 (configuration not stated) | 7.07%
COCCN(C)C[C@@H]1CN(C(=O)c2c(F)ccc(OC)c2F)C[C@@H]1CO | 0.45%
COc1ccc(CCN2CC(c3nc(CSC)no3)CCC2=O)cc1 (configuration not stated) | 3.11%
Cc1nccc(CN2Cc3nccn3CC2c2ccccc2)n1 (configuration not stated) | 3.1%
Cc1cnc(CNCc2cn(CCN3CCSCC3)nc2C)cn1 | -0.629%
Cc1ccc(C(CNCc2cccc3c2OCO3)N2CCOCC2)o1 (configuration not stated) | -38.9%
CC(c1cccc(-c2ncccc2F)c1)N(C)C (configuration not stated) | -19.4%
O=C(C1CCOCC1)N(CCc1ccccc1)C1CCOC1 (configuration not stated) | 4.77%
CC(C)n1[nH]c(=O)c2c1NC(=O)CC2c1ccc2ncccc2c1 (configuration not stated) | 9.76%
CCOc1ncccc1C(=O)NCCN(CC)C1CC1 | 4.4%
CC(c1nc(C2CC2)no1)N1CCN(c2ccc(C#N)cn2)CC1 (configuration not stated) | 1.18%
COCc1cn(CC2CCN(Cc3c(C)[nH]c4ccccc34)CC2)nn1 | -5.36%
O=C(NCc1cc2ccccc2[nH]1)C1CCCN(C(=O)N2CCCC2)C1 (configuration not stated) | 6.81%

SMILES | cytotoxicity at 10 µM
Cc1cc(C)nc(N2CCC(C(=O)Nc3ncc[nH]3)CC2)n1 | 4.47%
COCCNC(=O)Nc1cc2c(cc1SC)OCCO2 | -3.59%
CS(=O)(=O)NCc1cccc(COC2CCCCC2)c1 | 3.12%
CCOc1nc2cccnc2n(CC(=O)NCCOC)c1=O | -7.84%
CC(C)Oc1cccc(CC(=O)NC2CCN(CC(N)=O)CC2)c1 | 3.05%
NC(=O)C1(CCCc2ccccn2)CCCN(c2ncccn2)C1 (configuration not stated) | -5.69%
COCCC(=O)N1C[C@H]2CN(Cc3cccc(C)c3)C(=O)[C@H]2C1 | 2.05%
O=C(c1cc(-n2cccn2)ccn1)N1CCOc2ccc(F)cc21 | 1.26%
CN1CCN(C(=O)c2nc3c(o2)CN(C(=O)c2cccnc2)C3)CC1 | -7.06%
COc1cc(C(=O)N2CCC(c3n[nH]c(C)n3)CC2)cc(OC)c1C | -10.9%
CCc1cc(N2CCCC(c3noc(CC)n3)C2)ncn1 (configuration not stated) | 9.74%
Cc1cc(C)n(C2CCN(c3ncnc4c3CCC4)C2)n1 (configuration not stated) | 23.6%
CN(C)c1ncccc1CNC(=O)NCc1cccs1 | -4.87%
N#CCCCOc1cccnc1NC(=O)CCC1CCCC1 | -2.08%
COCCc1noc(CN(C)C(=O)c2cccc(N3CCCC3=O)c2)n1 | -9.91%
Cc1ccncc1NS(=O)(=O)c1ccc(Cl)s1 | 0.405%
O=C(c1ccc(F)c(F)c1)N1CCC[C@]2(C[C@@H](OCC3CC3)CO2)C1 | -70.1%
CCOC(=O)N1CCN(C(=O)c2cc(OCC)c3ccoc3c2)CC1 | 41.5%
CCC1CN(C(=O)c2cccc(OCc3cscn3)c2)CCO1 (configuration not stated) | -7.51%
CC(C)C(=O)N1CCOC[C@H](Oc2ccc(C(F)(F)F)cc2)C1 | 4.53%
Cc1cc(C)c(CNC(=O)N(C)Cc2nnc3n2CCC3)c(=O)[nH]1 | -10.5%

SMILES | cytotoxicity at 10 µM
Cc1noc(C)c1CN1CC2(CCCCN2c2cncnc2)CC1=O (configuration not stated) | 4.13%
Cc1ccc(N2CC3(COCCN(Cc4ccncc4)C3)OCC2=O)s1 (configuration not stated) | 8.59%
Cn1cc(CN2CCC3(CC2)CN(c2cccnc2)C(=O)CO3)cn1 | -103%
OC(COCc1ccc(Cl)cc1)CN1CCC(c2ccn[nH]2)CC1 (configuration not stated) | -7.21%
COc1ccc(NC(=O)c2cnc(N(C)C3CCCCC3)nc2N)cc1 | -3.64%
COCCn1cc(NC(=O)NC(C)Cc2c(F)cccc2F)cn1 (configuration not stated) | -4.5%
Cc1nc(N)nc(C)c1CC(=O)N1CCC2(CC1)OCCCC2O (configuration not stated) | -1.8%
CCc1ccccc1OCCN1CC[C@@]2(O)CCNC[C@H]2C1 | -160%
CC(=O)c1cnc(NCCN2CCCC2)nc1C | -3.73%
O=C([C@@H]1C[C@@H]2CCN(Cc3ccco3)C[C@H]2O1)N1CCCO1 | 4.78%
CC(=O)N1[C@H](CN(C)C)C[C@@H]2CN(C(=O)c3cnc(C)cn3)CC[C@@H]21 | -2.89%
CSc1ccccc1NC(=O)CCC(=O)N(C)C1CCN(C)CC1 | -2.91%
COc1ccc(C(=O)O)cc1-c1cccc(C(C)N(C)C)c1 (configuration not stated) | -7.13%
O=C(Cc1csc(-c2ccsc2)n1)N1CCN(c2cnccn2)CC1 | -7.12%
CC(C)c1csc(C(=O)N2CCCC(Cn3cc(CO)nn3)C2)n1 (configuration not stated) | 6.29%
Cc1cc(CN2CCC3(CC2)COC(COCC2CC2)C3)no1 (configuration not stated) | -107%
CNc1cc(C)nc(N2C[C@H](NC(=O)C3CCOCC3)[C@@H](C3CC3)C2)n1 | 4.41%
O=C([C@@H]1CC[C@@H]2[C@@H](CCN2Cc2ccoc2)O1)N1CCCC1 | -10.2%
Cc1ccc(S(=O)(=O)Cc2noc([C@@H]3C[C@@H](O)CN3C)n2)cc1 | 0.847%
